# Data taken from ChEMBL document CHEMBL5058577, “EUbOPEN Chemogenomics Library 2 (Multiplex)” (2022).
# Tested on: U2OS
# Assay: Multiplex assay against U2OS
# Assay type: toxicity, cell-based
# Settings: human
# Procedure, shortened: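 Imaging took place on a CQ1 microscope at 37°C and 5% CO2 once compound had been added to live cells stained at seeding with Hoechst33342, BioTracker Green Microtubule Cytoskeleton Dye, MitoTracker Red and Annexin V Alexa Fluor 680. CellPathfinder machine-learning gating classed cells as Hoechst high-intensity objects or normal cells, classed normal cells as having healthy, pyknosed or fragmented nuclei, and classed pyknosed cells as mitotic or apoptotic. Tubulin, mitochondrial-mass and membrane-permeability phenotypes are per cents of the healthy-nucleus cells.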
# [1] = 12 h, 1 µM, compound concentration 1 uM, replicate 1
# [2] = 12 h, 1 µM, compound concentration 1 uM, replicate 2
# [3] = 12 h, 10 µM, compound concentration 10 uM, replicate 1
# [4] = 12 h, 10 µM, compound concentration 10 uM, replicate 2
# [5] = 24 h, 1 µM, compound concentration 1 uM, replicate 1
# [6] = 24 h, 1 µM, compound concentration 1 uM, replicate 2
# [7] = 24 h, 10 µM, compound concentration 10 uM, replicate 1
# [8] = 24 h, 10 µM, compound concentration 10 uM, replicate 2
# [9] = 48 h, 1 µM, compound concentration 1 uM, replicate 1
# [10] = 48 h, 1 µM, compound concentration 1 uM, replicate 2
# [11] = 48 h, 10 µM, compound concentration 10 uM, replicate 1
# [12] = 48 h, 10 µM, compound concentration 10 uM, replicate 2
structure (smiles),measurement,setting,value
CN1CCN2c3ccccc3Cc3ccccc3C2C1.Cl (stereo not drawn) [MIANSERIN HYDROCHLORIDE],Population Apoptotic (%),[1],91%
same,Population Fragmented Nuclei (%),[1],35%
same,Population Healthy Nuclei (%),[1],56%
same,Population Hoechst High Intensity Objects (%),[1],3%
same,Population Membrane Permeable-Phenotype (%),[1],7%
same,Population Mitochondria Different-Phenotype (%),[1],4%
same,Population Mitotic Cells (%),[1],8%
same,Population Normal (%),[1],96%
same,Population Pyknosed Nuclei (%),[1],7%
same,Population Tubulin-Different-Phenotype (%),[1],5%
same,Total Cell Count,[1],162
same,Population Apoptotic (%),[2],83%
same,Population Fragmented Nuclei (%),[2],16%
same,Population Healthy Nuclei (%),[2],77%
same,Population Hoechst High Intensity Objects (%),[2],1%
same,Population Membrane Permeable-Phenotype (%),[2],3%
same,Population Mitochondria Different-Phenotype (%),[2],3%
same,Population Mitotic Cells (%),[2],16%
same,Population Normal (%),[2],98%
same,Population Pyknosed Nuclei (%),[2],5%
same,Population Tubulin-Different-Phenotype (%),[2],2%
same,Total Cell Count,[2],109
same,Population Apoptotic (%),[3],78%
same,Population Fragmented Nuclei (%),[3],23%
same,Population Healthy Nuclei (%),[3],68%
same,Population Hoechst High Intensity Objects (%),[3],2%
same,Population Membrane Permeable-Phenotype (%),[3],7%
same,Population Mitochondria Different-Phenotype (%),[3],3%
same,Population Mitotic Cells (%),[3],21%
same,Population Normal (%),[3],97%
same,Population Pyknosed Nuclei (%),[3],8%
same,Population Tubulin-Different-Phenotype (%),[3],4%
same,Total Cell Count,[3],277
same,Population Apoptotic (%),[4],86%
same,Population Fragmented Nuclei (%),[4],12%
same,Population Healthy Nuclei (%),[4],77%
same,Population Hoechst High Intensity Objects (%),[4],1%
same,Population Membrane Permeable-Phenotype (%),[4],1%
same,Population Mitochondria Different-Phenotype (%),[4],2%
same,Population Mitotic Cells (%),[4],13%
same,Population Normal (%),[4],98%
same,Population Pyknosed Nuclei (%),[4],10%
same,Population Tubulin-Different-Phenotype (%),[4],0%
same,Total Cell Count,[4],152
same,Population Apoptotic (%),[5],88%
same,Population Fragmented Nuclei (%),[5],34%
same,Population Healthy Nuclei (%),[5],56%
same,Population Hoechst High Intensity Objects (%),[5],1%
same,Population Membrane Permeable-Phenotype (%),[5],6%
same,Population Mitochondria Different-Phenotype (%),[5],1%
same,Population Mitotic Cells (%),[5],11%
same,Population Normal (%),[5],98%
same,Population Pyknosed Nuclei (%),[5],8%
same,Population Tubulin-Different-Phenotype (%),[5],4%
same,Total Cell Count,[5],197
same,Population Apoptotic (%),[6],75%
same,Population Fragmented Nuclei (%),[6],23%
same,Population Healthy Nuclei (%),[6],70%
same,Population Hoechst High Intensity Objects (%),[6],2%
same,Population Membrane Permeable-Phenotype (%),[6],4%
same,Population Mitochondria Different-Phenotype (%),[6],3%
same,Population Mitotic Cells (%),[6],25%
same,Population Normal (%),[6],97%
same,Population Pyknosed Nuclei (%),[6],5%
same,Population Tubulin-Different-Phenotype (%),[6],3%
same,Total Cell Count,[6],142
same,Population Apoptotic (%),[7],69%
same,Population Fragmented Nuclei (%),[7],21%
same,Population Healthy Nuclei (%),[7],68%
same,Population Hoechst High Intensity Objects (%),[7],1%
same,Population Membrane Permeable-Phenotype (%),[7],9%
same,Population Mitochondria Different-Phenotype (%),[7],2%
same,Population Mitotic Cells (%),[7],30%
same,Population Normal (%),[7],98%
same,Population Pyknosed Nuclei (%),[7],10%
same,Population Tubulin-Different-Phenotype (%),[7],2%
same,Total Cell Count,[7],319
same,Population Apoptotic (%),[8],93%
same,Population Fragmented Nuclei (%),[8],13%
same,Population Healthy Nuclei (%),[8],77%
same,Population Hoechst High Intensity Objects (%),[8],2%
same,Population Membrane Permeable-Phenotype (%),[8],7%
same,Population Mitochondria Different-Phenotype (%),[8],3%
same,Population Mitotic Cells (%),[8],6%
same,Population Normal (%),[8],97%
same,Population Pyknosed Nuclei (%),[8],8%
same,Total Cell Count,[8],183
same,Population Apoptotic (%),[9],78%
same,Population Fragmented Nuclei (%),[9],28%
same,Population Healthy Nuclei (%),[9],65%
same,Population Hoechst High Intensity Objects (%),[9],2%
same,Population Membrane Permeable-Phenotype (%),[9],5%
same,Population Mitochondria Different-Phenotype (%),[9],2%
same,Population Mitotic Cells (%),[9],21%
same,Population Normal (%),[9],97%
same,Population Pyknosed Nuclei (%),[9],5%
same,Population Tubulin-Different-Phenotype (%),[9],4%
same,Total Cell Count,[9],269
same,Population Fragmented Nuclei (%),[10],19%
same,Population Healthy Nuclei (%),[10],71%
same,Population Hoechst High Intensity Objects (%),[10],1%
same,Population Membrane Permeable-Phenotype (%),[10],4%
same,Population Mitochondria Different-Phenotype (%),[10],3%
same,Population Normal (%),[10],98%
same,Population Pyknosed Nuclei (%),[10],9%
same,Population Tubulin-Different-Phenotype (%),[10],2%
same,Total Cell Count,[10],206
same,Population Apoptotic (%),[11],91%
same,Population Fragmented Nuclei (%),[11],18%
same,Population Healthy Nuclei (%),[11],71%
same,Population Hoechst High Intensity Objects (%),[11],4%
same,Population Membrane Permeable-Phenotype (%),[11],4%
same,Population Mitochondria Different-Phenotype (%),[11],2%
same,Population Mitotic Cells (%),[11],8%
same,Population Normal (%),[11],95%
same,Population Pyknosed Nuclei (%),[11],9%
same,Population Tubulin-Different-Phenotype (%),[11],1%
same,Total Cell Count,[11],397
same,Population Apoptotic (%),[12],87%
same,Population Fragmented Nuclei (%),[12],15%
same,Population Healthy Nuclei (%),[12],73%
same,Population Hoechst High Intensity Objects (%),[12],2%
same,Population Mitochondria Different-Phenotype (%),[12],3%
same,Population Mitotic Cells (%),[12],12%
same,Population Normal (%),[12],97%
same,Population Pyknosed Nuclei (%),[12],11%
same,Population Tubulin-Different-Phenotype (%),[12],2%
same,Total Cell Count,[12],285
